GC-A act: GC-A stimulated cGMP production enhancers – HEK293 GC-A cells, cGMP TR-FRET, EC30 ANP, primary screen. 0% at EC30 ANP, 100% saturating ANP. activation, % at 10 µM. AID 1671463, 2021. hit rate 0.14% among 370,000; in the data active = activation above about 40%
Target sequence (P16066 whole entry, looked up): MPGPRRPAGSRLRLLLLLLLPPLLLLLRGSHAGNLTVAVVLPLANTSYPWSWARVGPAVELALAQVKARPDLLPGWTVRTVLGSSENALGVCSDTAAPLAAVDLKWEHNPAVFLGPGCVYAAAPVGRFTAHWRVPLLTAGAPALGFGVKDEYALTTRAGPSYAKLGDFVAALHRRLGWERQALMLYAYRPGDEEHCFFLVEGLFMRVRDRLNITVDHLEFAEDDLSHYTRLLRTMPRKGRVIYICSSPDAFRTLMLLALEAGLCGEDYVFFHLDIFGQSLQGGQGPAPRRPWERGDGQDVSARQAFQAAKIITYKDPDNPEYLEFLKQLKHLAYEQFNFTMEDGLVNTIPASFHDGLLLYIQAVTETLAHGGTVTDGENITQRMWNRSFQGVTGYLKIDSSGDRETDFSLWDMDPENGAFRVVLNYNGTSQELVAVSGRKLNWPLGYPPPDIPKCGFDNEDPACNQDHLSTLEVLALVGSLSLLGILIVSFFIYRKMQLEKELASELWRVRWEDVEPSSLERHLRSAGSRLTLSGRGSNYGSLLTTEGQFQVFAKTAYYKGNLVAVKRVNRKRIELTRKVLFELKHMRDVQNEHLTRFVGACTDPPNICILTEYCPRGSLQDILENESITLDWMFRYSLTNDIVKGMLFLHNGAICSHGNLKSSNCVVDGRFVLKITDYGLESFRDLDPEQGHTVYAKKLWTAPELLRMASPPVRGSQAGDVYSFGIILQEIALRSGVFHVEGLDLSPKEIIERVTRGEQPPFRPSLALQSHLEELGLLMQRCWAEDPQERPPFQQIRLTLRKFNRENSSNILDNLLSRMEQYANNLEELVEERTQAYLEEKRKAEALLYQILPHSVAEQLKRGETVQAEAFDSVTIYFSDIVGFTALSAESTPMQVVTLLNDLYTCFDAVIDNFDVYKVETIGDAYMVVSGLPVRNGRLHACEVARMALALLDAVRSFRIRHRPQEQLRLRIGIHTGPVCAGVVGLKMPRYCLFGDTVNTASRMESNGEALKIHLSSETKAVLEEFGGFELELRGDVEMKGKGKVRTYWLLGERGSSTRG
JMJD2C inh: inhibitors of GASC-1 histone demethylase, primary screen, biochemical, fluorescence, DELFIA europium; GST-JMJD2C(1-420) H3K9me3 demethylation; hit rate 0.069% among 330,000; inhibition, % at 2.35 µM; Lysine-specific demethylase 4C (Homo sapiens), Q9H3R0;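 active = more than half of a compound's replicate wells show inhibition beyond 50%, single wells judged on their own value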;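 also: signal counts dimethyl H3K9 product captured on neutravidin plate; 0% = median of DMSO wells and 100% = 0.3 times that DMSO median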
aDG glyco up: activators of alpha-DG glycosylation, primary screen, uHTS, Pro5-aDG cells, AlphaScreen. AID 624168, 2012. activation, % at 10 µM. alpha-DG glycosylation AlphaScreen (IIH6); 0% Pro5, 100% B10-LARGE cell signal. hit rate 0.22% among 360,000;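 active = activation of at least 8% versus controls, or a plate z-score of at least 8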;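 also: Pro5 are CHO cells carrying HIG-tagged alpha-DG that lacks glycosylation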
NR3A LBD binder: binders of NR3A ligand-binding domain, primary screen, biophysical, differential scanning fluorimetry, uHTS; Glutamate receptor ionotropic, NMDA 3A (GRIN3A) ligand-binding domain; NR3A LBD differential scanning fluorimetry, Tm shift; 0% = protein alone, 100% = glycine-bound protein; hit rate 2.5% among 340,000; Tm shift relative to glycine control, % at 25 µM;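 active = melting temperature shift of at least 10% of the positive control shift, at one fixed dose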
Hep lipid drop: inhibitors of hepatocyte lipid droplet formation, primary screen, imaging, high-throughput imaging, BODIPY stain. AML12 mouse hepatocytes, oleate lipid droplets. AID 1656, 2009. inhibition, % at 6.5 µM. hit rate 0.4% among 240,000;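 active = lipid droplet intensity inhibited by at least 50%, with more than 500 cells counted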
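Assay system: AML12 hepatocytes (mouse); Probe or stimulus: oleic acid at 100 µM to induce lipid droplet formation; Dosing: compound at 6.5 µM only; Schedule: compound with oleate, overnight; Detection: fluorescence imaging, 20x objective, two fields per well; Measure: % inhibition of lipid droplet signal.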
NPR2 activator: human GC-B receptor activators, primary screen, HEK293 GC-B cells, cGMP TR-FRET, EC30 CNP | AID 1920062, 2024 | hit rate 0.11% among 370,000 | 0% at EC30 CNP, 100% saturating CNP | activation, % at 10 µM;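 active = activation at 10 µM reaching about 35% in either raw or pattern-adjusted values, limit read from the data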
Starred values were filed as active, the others as inactive. Shown are actives, neighbours in structure and some others; about 3% of the full set was active somewhere.

`CC(=O)Nc1ccc(NC(=O)CS(=O)(=O)Cc2ccccc2)cc1` gave GC-A act -1, JMJD2C inh 7, aDG glyco up 0, NR3A LBD binder 13*, Hep lipid drop -6 and NPR2 activator 6.
Screening CCN(CC)C(=O)Cn1cc(S(=O)(=O)CC(=O)N2CCOCC2)c2ccccc21 returned GC-A act 6, JMJD2C inh -9, aDG glyco up 0, NR3A LBD binder 5, Hep lipid drop -6 and NPR2 activator -2.
`Cc1ccc(NC(=O)NNC(=O)CCn2nc(C)c([N+](=O)[O-])c2C)cc1C` gave GC-A act 1 and NPR2 activator -2.
For Cc1cc(C)cc(N2C(=O)CC(N3CCOCC3)C2=O)c1 (stereo not drawn) the results were GC-A act 3, JMJD2C inh -3, aDG glyco up 0, NR3A LBD binder 11*, Hep lipid drop 1 and NPR2 activator 4.
`CCOC(=O)[C@@]12CCCC3=C1N(CCC3)C(=O)[C@H]2CC(=O)NCCCOC` gave GC-A act 5 and NPR2 activator 1.
COc1cc(/C=N/NC(=O)c2sc(N)c(C#N)c2C)cc(Br)c1O was read as GC-A act 10, JMJD2C inh 7, aDG glyco up 0, NR3A LBD binder 16* and NPR2 activator 6.
For CC1CN(C(=O)COC(=O)Cc2c(F)cccc2Cl)CC(C)O1 (stereo not drawn) the results were GC-A act -1, JMJD2C inh 3, aDG glyco up 0, NR3A LBD binder 0 and NPR2 activator 5.
For CCn1c(SCC(=O)NN=Cc2c(C)nn(-c3ccccc3)c2C)nnc1-c1ccc(OC)c(OC)c1 the results were GC-A act -5 and NPR2 activator 1.
For O=C(NCCN1CCNC1=O)C1CCC(=O)N(Cc2cccc(C(F)(F)F)c2)C1 (stereo not drawn) the results were GC-A act 2, JMJD2C inh 5, aDG glyco up 0, NR3A LBD binder -2, Hep lipid drop -4 and NPR2 activator 2.
`COc1ccc(S[C@]2(C(=O)N3CCN(c4ncccn4)CC3)CC(=O)N(C(=O)Nc3ccc(C)c(Cl)c3)[C@@H]2c2ccc(OC)cc2)cc1` gave GC-A act 3 and NPR2 activator 2.
For CSc1ccc(S(=O)(=O)NCC(=O)OCC(=O)N(C)Cc2ccccc2)cc1[N+](=O)[O-] the results were GC-A act 0, JMJD2C inh -10, aDG glyco up 0, NR3A LBD binder -2 and NPR2 activator -4.
Screening CSc1cccc(NC(=O)CCCOc2ccc(Cl)cc2Cl)c1 returned GC-A act -1, JMJD2C inh -5, aDG glyco up 0, NR3A LBD binder 20*, Hep lipid drop 5 and NPR2 activator -3.
`COc1cc(NC(=O)c2ccccc2Cl)ccc1NC(=O)c1cccs1` gave GC-A act 0, JMJD2C inh -3, aDG glyco up 0, NR3A LBD binder 0, Hep lipid drop 8 and NPR2 activator 2.
`CC(C)c1ccc(NC(=O)COC(=O)CSc2nnc(N)s2)cc1` gave GC-A act 3, JMJD2C inh 0, aDG glyco up 0, NR3A LBD binder 13*, Hep lipid drop 8 and NPR2 activator -1.
`Nc1ccc2c(c1)C(=O)c1cc([N+](=O)[O-])ccc1-2` gave GC-A act -6, aDG glyco up 0, NR3A LBD binder 25* and NPR2 activator -6.
`O=C(Cn1c2ccccc2c(=O)c2cc([N+](=O)[O-])ccc21)Nc1ccccc1Cl` gave GC-A act -4, JMJD2C inh 12, aDG glyco up 0, NR3A LBD binder 18*, Hep lipid drop -8 and NPR2 activator -5.
